# “And” between values parts separate entries of the source, which are not always exact repeats. Equal entries are not always repeated.
# Assays:
# Assay type in all cases: toxicity, cell-based
# [1] = system: HEK-293T; experiment: Incucyte cell viability with HEK293T; conditions: human, 10 µM, compound concentration 10 uM; further: filed as whole numbers so only -1 and 0 and 1 occur
# [2] = system: HEK-293T; experiment: Multiplex assay against HEK293T; conditions: human, 10 µM, compound concentration 10 uM;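 on Population Tubulin-Different-Phenotype (%): share of the cells with healthy nuclei that show this phenotype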
# Summary of the method: (§1)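 Live cells were stained at seeding with Hoechst33342, BioTracker Green Microtubule Cytoskeleton Dye, MitoTracker Red and Annexin V Alexa Fluor 680. Following compound addition, they were imaged on a CQ1 microscope at 37°C and 5% CO2 and gated by CellPathfinder machine learning into Hoechst high-intensity objects or normal cells, with normal cells split into healthy, pyknosed or fragmented nuclei and pyknosed cells into mitotic or apoptotic. Tubulin, mitochondrial-mass and membrane-permeability phenotypes are per cents of healthy-nucleus cells.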
# [3] = system: U2OS; experiment: Incucyte cell viability with U2OS; conditions: human, 10 µM, compound concentration 10 uM; further: filed as whole numbers so only -1 and 0 and 1 occur
# [4] = system: Fibroblast; experiment: Incucyte cell viability with human fibroblast; conditions: 10 µM, compound concentration 10 uM; further: filed as whole numbers so only -1 and 0 and 1 occur
# [5] = system: Fibroblast; experiment: Multiplex assay against human fibroblast; conditions: 10 µM, compound concentration 10 uM; summary of the method: as §1
# [6] = system: U2OS; experiment: Multiplex assay against U2OS; conditions: human, 10 µM, compound concentration 10 uM; summary of the method: as §1
# [7] = 6 h, replicate number 1, timepoint 6 hours
# [8] = 12 h, replicate number 1, timepoint 12 hours
# [9] = 18 h, replicate number 1, timepoint 18 hours
# [10] = 24 h, replicate number 1, timepoint 24 hours
smiles,measurement,setting,value
CNCc1ccccc1-c1csc([C@H](C)Nc2nc(C)nc3cc(OC)c(OC)cc23)c1 [BAY-294],Growth Rate,[1]; [7],0
same,Growth Rate,[1]; [8],0
same,Growth Rate,[1]; [9],0
same,Growth Rate,[1]; [10],0
same,Population Apoptotic (%),"[2]; 12 h, replicate 1",83% and 29% and 42%
same,Population Fragmented Nuclei (%),"[2]; 12 h, replicate 1",16% and 15% and 12%
same,Population Hoechst High Intensity Objects (%),"[2]; 12 h, replicate 1",19% and 16% and 22%
same,Population Normal (%),"[2]; 12 h, replicate 1",80% and 83% and 77%
same,Population Pyknosed Nuclei (%),"[2]; 12 h, replicate 1",82% and 39% and 67%
same,Population Tubulin-Different-Phenotype (%),"[2]; 12 h, replicate 1",50% and 90% and 54%
same,Total Cell Count,"[2]; 12 h, replicate 1",623 and 618
same,Population Mitochondria Different-Phenotype (%),"[2]; 12 h, replicate 2",86% and 88% and 34%
same,Population Normal (%),"[2]; 12 h, replicate 2",88% and 95% and 96%
same,Population Tubulin-Different-Phenotype (%),"[2]; 12 h, replicate 2",71% and 72% and 98%
same,Total Cell Count,"[2]; 12 h, replicate 2",864 and 1201
same,Population Apoptotic (%),"[2]; 24 h, replicate 1",71% and 57% and 28%
same,Population Fragmented Nuclei (%),"[2]; 24 h, replicate 1",22% and 24% and 13%
same,Population Hoechst High Intensity Objects (%),"[2]; 24 h, replicate 1",14% and 18% and 13%
same,Population Mitotic Cells (%),"[2]; 24 h, replicate 1",28% and 42% and 72%
same,Population Normal (%),"[2]; 24 h, replicate 1",85% and 81% and 86%
same,Population Pyknosed Nuclei (%),"[2]; 24 h, replicate 1",77% and 61% and 26%
same,Total Cell Count,"[2]; 24 h, replicate 1",631 and 647
same,Population Fragmented Nuclei (%),"[2]; 24 h, replicate 2",8% and 5% and 12%
same,Population Membrane Permeable-Phenotype (%),"[2]; 24 h, replicate 2",11% and 30%
same,Population Normal (%),"[2]; 24 h, replicate 2",87% and 92% and 96%
same,Population Tubulin-Different-Phenotype (%),"[2]; 24 h, replicate 2",49% and 76% and 94%
same,Total Cell Count,"[2]; 24 h, replicate 2",903 and 1682
same,Population Apoptotic (%),"[2]; 48 h, replicate 1",79%
same,Population Fragmented Nuclei (%),"[2]; 48 h, replicate 1",31%
same,Population Healthy Nuclei (%),"[2]; 48 h, replicate 1",0%
same,Population Hoechst High Intensity Objects (%),"[2]; 48 h, replicate 1",18%
same,Population Membrane Permeable-Phenotype (%),"[2]; 48 h, replicate 1",0%
same,Population Mitochondria Different-Phenotype (%),"[2]; 48 h, replicate 1",100%
same,Population Mitotic Cells (%),"[2]; 48 h, replicate 1",20%
same,Population Normal (%),"[2]; 48 h, replicate 1",81%
same,Population Pyknosed Nuclei (%),"[2]; 48 h, replicate 1",68%
same,Population Tubulin-Different-Phenotype (%),"[2]; 48 h, replicate 1",100%
same,Population Apoptotic (%),"[2]; 48 h, replicate 2",96%
same,Population Fragmented Nuclei (%),"[2]; 48 h, replicate 2",17%
same,Population Healthy Nuclei (%),"[2]; 48 h, replicate 2",33%
same,Population Hoechst High Intensity Objects (%),"[2]; 48 h, replicate 2",6%
same,Population Membrane Permeable-Phenotype (%),"[2]; 48 h, replicate 2",6%
same,Population Mitochondria Different-Phenotype (%),"[2]; 48 h, replicate 2",87%
same,Population Mitotic Cells (%),"[2]; 48 h, replicate 2",3%
same,Population Normal (%),"[2]; 48 h, replicate 2",93%
same,Population Pyknosed Nuclei (%),"[2]; 48 h, replicate 2",49%
same,Population Tubulin-Different-Phenotype (%),"[2]; 48 h, replicate 2",96%
same,Growth Rate,"[3]; 0 h, replicate number 1, timepoint 0 hours",0
same,Growth Rate,[3]; [7],0
same,Growth Rate,[3]; [8],0
same,Growth Rate,[3]; [9],0
same,Growth Rate,[3]; [10],0
same,Growth Rate,[4]; [7],0
same,Growth Rate,[4]; [8],0
same,Growth Rate,[4]; [9],0
same,Growth Rate,[4]; [10],0
same,Population Apoptotic (%),"[5]; 12 h, replicate 1",43% and 56% and 82%
same,Population Fragmented Nuclei (%),"[5]; 12 h, replicate 1",26% and 31% and 27%
same,Population Membrane Permeable-Phenotype (%),"[5]; 12 h, replicate 1",18% and 34% and 33%
same,Population Normal (%),"[5]; 12 h, replicate 1",70% and 93% and 84%
same,Population Pyknosed Nuclei (%),"[5]; 12 h, replicate 1",25% and 52% and 62%
same,Population Tubulin-Different-Phenotype (%),"[5]; 12 h, replicate 1",34% and 69% and 83%
same,Population Apoptotic (%),"[5]; 12 h, replicate 2",78% and 55% and 57%
same,Population Fragmented Nuclei (%),"[5]; 12 h, replicate 2",54% and 37% and 46%
same,Population Hoechst High Intensity Objects (%),"[5]; 12 h, replicate 2",27% and 35% and 55%
same,Population Mitotic Cells (%),"[5]; 12 h, replicate 2",21% and 45% and 42%
same,Population Normal (%),"[5]; 12 h, replicate 2",72% and 64% and 44%
same,Population Pyknosed Nuclei (%),"[5]; 12 h, replicate 2",31% and 19% and 30%
same,Population Tubulin-Different-Phenotype (%),"[5]; 12 h, replicate 2",77% and 56% and 100%
same,Population Apoptotic (%),"[5]; 24 h, replicate 1",54% and 89%
same,Population Fragmented Nuclei (%),"[5]; 24 h, replicate 1",17% and 38% and 29%
same,Population Hoechst High Intensity Objects (%),"[5]; 24 h, replicate 1",41% and 14% and 31%
same,Population Normal (%),"[5]; 24 h, replicate 1",58% and 85% and 68%
same,Population Pyknosed Nuclei (%),"[5]; 24 h, replicate 1",32% and 54% and 49%
same,Population Tubulin-Different-Phenotype (%),"[5]; 24 h, replicate 1",31% and 43% and 83%
same,Population Apoptotic (%),"[5]; 24 h, replicate 2",31% and 93% and 78%
same,Population Fragmented Nuclei (%),"[5]; 24 h, replicate 2",33% and 60% and 52%
same,Population Hoechst High Intensity Objects (%),"[5]; 24 h, replicate 2",37% and 38% and 54%
same,Population Normal (%),"[5]; 24 h, replicate 2",62% and 61% and 45%
same,Population Pyknosed Nuclei (%),"[5]; 24 h, replicate 2",29% and 33% and 27%
same,Population Apoptotic (%),"[5]; 48 h, replicate 1",75%
same,Population Fragmented Nuclei (%),"[5]; 48 h, replicate 1",40%
same,Population Healthy Nuclei (%),"[5]; 48 h, replicate 1",44%
same,Population Hoechst High Intensity Objects (%),"[5]; 48 h, replicate 1",35%
same,Population Membrane Permeable-Phenotype (%),"[5]; 48 h, replicate 1",43%
same,Population Mitochondria Different-Phenotype (%),"[5]; 48 h, replicate 1",52%
same,Population Mitotic Cells (%),"[5]; 48 h, replicate 1",25%
same,Population Normal (%),"[5]; 48 h, replicate 1",64%
same,Population Pyknosed Nuclei (%),"[5]; 48 h, replicate 1",15%
same,Population Tubulin-Different-Phenotype (%),"[5]; 48 h, replicate 1",65%
same,Population Apoptotic (%),"[5]; 48 h, replicate 2",100%
same,Population Fragmented Nuclei (%),"[5]; 48 h, replicate 2",84%
same,Population Healthy Nuclei (%),"[5]; 48 h, replicate 2",8%
same,Population Hoechst High Intensity Objects (%),"[5]; 48 h, replicate 2",31%
same,Population Membrane Permeable-Phenotype (%),"[5]; 48 h, replicate 2",0%
same,Population Mitochondria Different-Phenotype (%),"[5]; 48 h, replicate 2",100%
same,Population Mitotic Cells (%),"[5]; 48 h, replicate 2",0%
same,Population Normal (%),"[5]; 48 h, replicate 2",68%
same,Population Pyknosed Nuclei (%),"[5]; 48 h, replicate 2",7%
same,Population Tubulin-Different-Phenotype (%),"[5]; 48 h, replicate 2",0%
same,Population Apoptotic (%),"[6]; 12 h, replicate 1",76% and 59%
same,Population Hoechst High Intensity Objects (%),"[6]; 12 h, replicate 1",7% and 6% and 3%
same,Population Membrane Permeable-Phenotype (%),"[6]; 12 h, replicate 1",100% and 75% and 50%
same,Population Mitochondria Different-Phenotype (%),"[6]; 12 h, replicate 1",100% and 90% and 41%
same,Population Mitotic Cells (%),"[6]; 12 h, replicate 1",23% and 40%
same,Population Normal (%),"[6]; 12 h, replicate 1",92% and 93% and 96%
same,Population Tubulin-Different-Phenotype (%),"[6]; 12 h, replicate 1",100% and 97%
same,Population Apoptotic (%),"[6]; 12 h, replicate 2",54% and 57% and 68%
same,Population Healthy Nuclei (%),"[6]; 12 h, replicate 2",38% and 23% and 66%
same,Population Membrane Permeable-Phenotype (%),"[6]; 12 h, replicate 2",88% and 86% and 54%
same,Population Mitochondria Different-Phenotype (%),"[6]; 12 h, replicate 2",96% and 93% and 66%
same,Population Mitotic Cells (%),"[6]; 12 h, replicate 2",45% and 42% and 31%
same,Population Normal (%),"[6]; 12 h, replicate 2",88% and 44%
same,Population Apoptotic (%),"[6]; 24 h, replicate 1",90% and 93% and 54%
same,Population Membrane Permeable-Phenotype (%),"[6]; 24 h, replicate 1",100% and 54%
same,Population Mitochondria Different-Phenotype (%),"[6]; 24 h, replicate 1",100% and 75%
same,Population Normal (%),"[6]; 24 h, replicate 1",94% and 86% and 96%
same,Population Pyknosed Nuclei (%),"[6]; 24 h, replicate 1",57% and 70%
same,Population Tubulin-Different-Phenotype (%),"[6]; 24 h, replicate 1",100%
same,Population Apoptotic (%),"[6]; 24 h, replicate 2",92% and 52% and 78%
same,Population Fragmented Nuclei (%),"[6]; 24 h, replicate 2",30% and 52%
same,Population Membrane Permeable-Phenotype (%),"[6]; 24 h, replicate 2",66% and 85%
same,Population Mitochondria Different-Phenotype (%),"[6]; 24 h, replicate 2",76% and 92%
same,Population Normal (%),"[6]; 24 h, replicate 2",82% and 92% and 45%
same,Population Pyknosed Nuclei (%),"[6]; 24 h, replicate 2",55% and 31% and 27%
same,Population Tubulin-Different-Phenotype (%),"[6]; 24 h, replicate 2",98% and 85%
same,Population Apoptotic (%),"[6]; 48 h, replicate 1",98%
same,Population Fragmented Nuclei (%),"[6]; 48 h, replicate 1",36%
same,Population Healthy Nuclei (%),"[6]; 48 h, replicate 1",1%
same,Population Hoechst High Intensity Objects (%),"[6]; 48 h, replicate 1",13%
same,Population Membrane Permeable-Phenotype (%),"[6]; 48 h, replicate 1",100%
same,Population Mitochondria Different-Phenotype (%),"[6]; 48 h, replicate 1",100%
same,Population Mitotic Cells (%),"[6]; 48 h, replicate 1",1%
same,Population Normal (%),"[6]; 48 h, replicate 1",86%
same,Population Pyknosed Nuclei (%),"[6]; 48 h, replicate 1",62%
same,Population Tubulin-Different-Phenotype (%),"[6]; 48 h, replicate 1",100%
same,Population Apoptotic (%),"[6]; 48 h, replicate 2",70%
same,Population Fragmented Nuclei (%),"[6]; 48 h, replicate 2",44%
same,Population Healthy Nuclei (%),"[6]; 48 h, replicate 2",18%
same,Population Hoechst High Intensity Objects (%),"[6]; 48 h, replicate 2",61%
same,Population Mitotic Cells (%),"[6]; 48 h, replicate 2",30%
same,Population Normal (%),"[6]; 48 h, replicate 2",38%
same,Population Pyknosed Nuclei (%),"[6]; 48 h, replicate 2",37%
